Screening data deposited in PubChem by Johns Hopkins Ion Channel Center.
In the library only some 3.7% were active in any assay of this set; here they are far more common.
KCNK9 inh: blocks the human KCNK9 two-pore domain potassium channel. Q9NPC2. HEK293 KCNK9, FluxOR thallium flux fluorescence; stronger effect = lower value. B-score at 10 µM. 310,000 tested, 1.2% active. AID 488922;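 active means ratio B-score over 3 SD below the library mean, with starting fluorescence within 5 SD of its mean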;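 further: negative B-score means less thallium flux so channel inhibition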
Kir21 block: inhibitors of mouse Kir2.1 inward-rectifier potassium channel; 310,000 tested, 0.85% active; P35561; AID 1672; B-score at 10 µM; HEK293-Kir2.1, FluxOR thallium flux fluorescence; stronger effect = lower value;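 active means fluorescence ratio B-score at or below minus 3 SD of library scores, with starting-brightness B-score within 2 SD, cut at about -4.2 in these data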;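 further: channel flux triggered by added potassium and thallium sulfate stimulus; B-score of peak minus minimum fluorescence over baseline after thallium stimulus; more negative B-score means stronger Kir2.1 block with less thallium influx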
KCNQ1 pot: potentiates or activates the human KCNQ1 potassium channel. CHO-K1 KCNQ1, thallium flux FluxOR fluorescence; stronger effect = higher value. B-score at 10 µM. 310,000 tested, 0.35% active;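 active means fluorescence ratio B-score, a plate-corrected score, at least three library SD, with initial intensity B-score within 5 SD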
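Assay system: CHO-K1 cells stably expressing KCNQ1; Medium: assay buffer with matched DMSO; Also added: K+/Tl+ depolarizing stimulus; Dosing: single dose; Timing: dye 90 min, compound 20 min, room temperature; Measured by: kinetic FluxOR thallium fluorescence, 10-s 1-Hz baseline, 110-s post-stimulus read; Read-out: peak-minus-minimum fluorescence over initial fluorescence, negative-control normalized, B-scored.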
hERG protect: hERG (human) protection from proarrhythmic block; 310,000 tested, 0.51% active; activation (rescue from dofetilide block), less the hit threshold, % at 10 µM; CHO-hERG, FluxOR thallium flux, dofetilide IC70 present;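 active means activation above the mean of controls blocked by dofetilide plus 5 SD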;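 further: thallium influx through hERG after potassium depolarization seen as dye fluorescence rise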
KCNK3 inh: human KCNK3 channel inhibition, primary screen | O14649 | CHO-KCNK3 thallium flux, FluxOR fluorescence; stronger effect = lower value | B-score at 10 µM | 340,000 tested, 0.84% active;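 active means B-score under library mean minus 4 SD, starting fluorescence ratio at most library mean plus 5 SD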;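 further: more negative B-score means stronger inhibition of thallium flux through KCNK3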
KCNQ1 block: human KCNQ1 channel inhibition; AID 2642; CHO-K1 KCNQ1, FluxOR thallium flux fluorescence; stronger effect = higher value; B-score at 10 µM; P51787; 310,000 tested, 1.3% active;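 active means compounds whose thallium flux B-score, printed positive for inhibition, exceeds three library SD while starting fluorescence stays within three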;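 further: channel opened by potassium depolarization with thallium stimulus after 20 min compound exposure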
KCNK9 inh conf: human KCNK9 inhibitor confirmation; 4,900 tested, 43% active; inhibition, % at 10 µM; shares compounds with KCNK9 inh; HEK293 KCNK9 cells, FluxOR thallium flux fluorescence;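 active means thallium signal inhibited by more than 5 SD of the compound-free buffer control wells, on both duplicate plates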;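 further: 0% = assay buffer control wells without compound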
Kir2-1 spec: tests whether KCNK9 modulators also affect mouse Kir2.1. shares compounds with KCNK9 inh. Kir2.1 cells, FluxOR thallium flux fluorescence. inhibition, % at 10 µM. 4,900 tested, 4% active. AID 492993;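 active means thallium signal drop more than 5 SD beyond the mean of the no-compound control wells, seen in both duplicate plates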;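 further: signal is fluorescence rise after thallium addition divided by baseline fluorescence; plate controls were assay buffer only for no effect and full block by chlorpromazine control for full effect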
HEK293 Tl ctr: second counter-screen for KCNK9 modulators: effect in non-induced cells | 4,900 tested, 40% active | inhibition, % at 10 µM | non-induced KCNK9-HEK293, FluxOR thallium flux | shares compounds with KCNK9 inh;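 active means thallium signal drop beyond 5 SD of the untreated control mean, on both duplicate plates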;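 further: plate controls were buffer only IC0 wells for no effect and SID17386958 at its maximal inhibitory level for full effect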
KCNK3 confirm: confirmation of human KCNK3 two-pore domain potassium channel inhibitors | shares compounds with KCNK3 inh | CHO-KCNK3 thallium flux, FluxOR fluorescence; 0% buffer, 100% carvedilol maximal block | ratio percent of control, % at 10 µM | 2,400 tested, 99% active | AID 651638;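 active means ratio percent of control, averaged over triplicates, above buffer control mean plus 5 SD, cut at about 64% in these data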;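 further: ratio is the fluorescence rise from min to max over baseline after thallium stimulus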
KCNK3 noninduced: counter-screen for KCNK3 inhibitors: effect in non-induced cells. shares compounds with KCNK3 inh. non-induced KCNK3 parental cells, FluxOR thallium flux; stronger effect = lower value. thallium flux ratio (lower = more inhibition) at 10 µM. 2,400 tested, 40% active;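 active means thallium flux ratio, averaged over three wells, more than 5 SD below the buffer control mean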;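 further: host cells are CHO cells without KCNK3 induction; ratio is peak minus trough fluorescence over baseline then normalized to buffer controls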
The depositor's hits bear a star; ! = a repeat was not active.

How did Cc1cccc(N2CCN(C3CCCCC3NS(=O)(=O)c3ccccc3)CC2C)c1 (stereo not drawn) do in these assays?
KCNK9 inh: -15*; Kir21 block: 0.15; KCNQ1 pot: inactive; hERG protect: -9; KCNK3 inh: -9.2*; KCNQ1 block: inactive; KCNK9 inh conf: 44%*; Kir2-1 spec: inactive; HEK293 Tl ctr: 45%*; KCNK3 confirm: 115*; KCNK3 noninduced: 0.15*

What do the screens show for `Fc1ccc(C(CCCn2nnc(-c3cccnc3)n2)c2ccc(F)cc2)cc1`?
KCNK9 inh: -12*; Kir21 block: 0.01; KCNQ1 pot: inactive; hERG protect: -18; KCNK3 inh: -15*; KCNQ1 block: 15*; KCNK9 inh conf: 55%*; Kir2-1 spec: inactive; HEK293 Tl ctr: 38%*; KCNK3 confirm: 148*; KCNK3 noninduced: inactive

Results for CN(CC(=O)Nc1ccc([N+](=O)[O-])cc1Br)Cc1c(F)cccc1Cl ?
KCNK9 inh: -15*; Kir21 block: 2; KCNQ1 pot: inactive; hERG protect: -18; KCNK3 inh: -10*; KCNQ1 block: inactive; KCNK9 inh conf: inactive; Kir2-1 spec: inactive; HEK293 Tl ctr: 43%*; KCNK3 confirm: 95*; KCNK3 noninduced: 0.16*

What do the screens show for `COc1ccccc1C(=O)Oc1ccc(C(C)(C)C)cc1`?
KCNK9 inh: inactive; Kir21 block: -2.3; KCNQ1 pot: inactive; hERG protect: -13; KCNK3 inh: -9.1*; KCNQ1 block: inactive; KCNK9 inh conf: inactive; Kir2-1 spec: inactive; HEK293 Tl ctr: inactive; KCNK3 confirm: 93*; KCNK3 noninduced: 0.16*

Results for O=C(Nc1ccc(Cl)c(S(=O)(=O)N2CCOCC2)c1)c1ccccn1 ?
KCNK9 inh: inactive; Kir21 block: 0.49; KCNQ1 pot: inactive; hERG protect: -8; KCNK3 inh: inactive; KCNQ1 block: inactive

What do the screens show for `Nc1ncnc2c1ncn2[C@@H]1O[C@H](CNCc2ccc(-c3cc(C(F)(F)F)ccc3Cl)o2)[C@@H](O)[C@H]1O`?
KCNK3 inh: inactive

What do the screens show for `Cn1nc(C(F)(F)F)c(CNC(=O)C(C)(C)CCl)c1N1CCOCC1`?
KCNK9 inh: inactive; Kir21 block: -0.55; KCNQ1 pot: inactive; hERG protect: -10; KCNK3 inh: inactive; KCNQ1 block: inactive

Results for CC1CCC(C(C)C)C(OC(=O)Cn2c(-c3ccc(Br)cc3)[n+](C)c3ccccc32)C1 (stereo not drawn) ?
KCNK9 inh: -13*!; Kir21 block: -15*; KCNQ1 pot: inactive; hERG protect: -31; KCNK3 inh: -16*; KCNQ1 block: 10*; KCNK9 inh conf: 66%*; Kir2-1 spec: 82%*; HEK293 Tl ctr: inactive; KCNK3 confirm: 132*; KCNK3 noninduced: inactive

Results for Cc1ccc(N(C)C(=O)c2ccc3c(Cl)c4c(nc3c2)CCC4)cc1C ?
KCNK9 inh: inactive; Kir21 block: -2.2; KCNQ1 pot: inactive; hERG protect: -18; KCNK3 inh: inactive; KCNQ1 block: inactive; KCNK9 inh conf: inactive; Kir2-1 spec: inactive; HEK293 Tl ctr: inactive

How did COc1ccc(C2CC(c3cccs3)=NN2C(=O)COC(=O)C2CCCCC2)cc1OC (stereo not drawn) do in these assays?
KCNK9 inh: -15*; Kir21 block: 1.9; KCNQ1 pot: inactive; hERG protect: -11; KCNK3 inh: -9.6*; KCNQ1 block: inactive; KCNK9 inh conf: 43%*; Kir2-1 spec: inactive; HEK293 Tl ctr: 38%*; KCNK3 confirm: 103*; KCNK3 noninduced: inactive

Results for Cc1nn(-c2ccccn2)c2c1C(c1ccsc1)C1=C(CCCC1=O)N2 (stereo not drawn) ?
KCNK9 inh: inactive; Kir21 block: -0.01; KCNQ1 pot: inactive; hERG protect: -5; KCNK3 inh: inactive; KCNQ1 block: inactive

How did CCC(C(=O)NC1CCCC1)n1nc(C)n2c(cc3occc32)c1=O (stereo not drawn) do in these assays?
KCNK9 inh: inactive; Kir21 block: 0.94; KCNQ1 pot: inactive; hERG protect: -7; KCNK3 inh: inactive; KCNQ1 block: inactive

Results for CCc1cc(=O)oc2cc(C)cc(OCC(=O)N3CCC(C(=O)NC(C)C)(c4ccccc4)CC3)c12 ?
KCNK9 inh: -19*; Kir21 block: 0.08; KCNQ1 pot: inactive; hERG protect: -10; KCNK3 inh: -14*; KCNQ1 block: inactive; KCNK9 inh conf: 65%*; Kir2-1 spec: inactive; HEK293 Tl ctr: 26%*; KCNK3 confirm: 100*; KCNK3 noninduced: inactive

Results for CN(C(=O)COC(=O)CCC1CCCCC1)c1c(N)n(Cc2ccccc2)c(=O)[nH]c1=O ?
KCNK9 inh: inactive; Kir21 block: 0.23; KCNQ1 pot: inactive; hERG protect: -5; KCNK3 inh: inactive; KCNQ1 block: inactive

How did CCCCN(CCCC)CC(O)COc1ccccc1C(=O)Nc1ccccc1 (stereo not drawn) do in these assays?
KCNK9 inh: -11*; Kir21 block: -0.96; KCNQ1 pot: inactive; hERG protect: -10; KCNK3 inh: -10*; KCNQ1 block: inactive; KCNK9 inh conf: 50%*; Kir2-1 spec: inactive; HEK293 Tl ctr: 40%*; KCNK3 confirm: 112*; KCNK3 noninduced: inactive

How did Cc1ccsc1CN(C)CC(=O)Nc1ccc([N+](=O)[O-])cc1Cl do in these assays?
KCNK9 inh: -21*; Kir21 block: 1.4; KCNQ1 pot: inactive; hERG protect: -11; KCNK3 inh: -9.5*; KCNQ1 block: inactive; KCNK9 inh conf: 64%*; Kir2-1 spec: inactive; HEK293 Tl ctr: 48%*; KCNK3 confirm: 135*; KCNK3 noninduced: 0.13*

How did Cc1cccc(NC(=O)CN2CCC(C(=O)c3ccc4c(c3)OCCO4)CC2)c1 do in these assays?
KCNK9 inh: inactive; Kir21 block: 1.6; KCNQ1 pot: inactive; hERG protect: -10; KCNK3 inh: inactive; KCNQ1 block: inactive; KCNK9 inh conf: inactive; Kir2-1 spec: inactive; HEK293 Tl ctr: inactive

Results for COC(=O)c1cc(S(=O)(=O)N2c3ccccc3CC2C)cn1C (stereo not drawn) ?
KCNK9 inh: inactive; Kir21 block: -3.4; KCNQ1 pot: inactive; hERG protect: -2; KCNK3 inh: inactive; KCNQ1 block: inactive
